Source: PubChem
M5 PAM: CHRM5 positive allosteric modulation; P08912; CHO-K1 hM5, Fluo-8 calcium, ACh EC20 PAM; 0% = ACh EC20, 100% = ACh EC100; activation, % at 3 µM; 360,000 tested, 0.3% active;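 active means activation above the run cutoff, the mean activation of all test compounds plus 3 SD, cut at about 18% in these data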
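Assay system: CHO-K1 hM5 cells. Also added: acetylcholine at EC20 concentration, added after compound. Dosing: 3 µM, single dose. Times: compound preincubation 140 s before EC20 acetylcholine addition. Signal: Fluo-8 calcium fluorescence. Measure: % activation relative to EC20 and EC100 ACh responses. Repeats: singlicate, one well per test compound.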
M5 ag: agonists of human muscarinic M5 receptor (CHRM5) | AID 624037 | activation, % at 3 µM | P08912 | 360,000 tested, 0.19% active | CHO-K1 hM5 cells, Fluo-8 calcium fluorescence; 0% DMSO wells, 100% maximal acetylcholine response;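 active means activation above the run's mean over test compounds plus 3 SD, cut at about 23% in these data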;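 further: signal is peak over basal fluorescence ratio across the kinetic read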
M4 PAM: CHRM4 positive allosteric modulation. CHO-K1 hM4/Gqi5, Fluo-8 calcium fluorescence, ACh EC20; 0% = ACh EC20, 100% = maximal ACh. activation, % at 3 µM. 360,000 tested, 0.4% active;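 active means activation above its plate's cutoff, the mean activation of sample wells plus 3 SD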
Target sequence (P08173 whole entry, looked up): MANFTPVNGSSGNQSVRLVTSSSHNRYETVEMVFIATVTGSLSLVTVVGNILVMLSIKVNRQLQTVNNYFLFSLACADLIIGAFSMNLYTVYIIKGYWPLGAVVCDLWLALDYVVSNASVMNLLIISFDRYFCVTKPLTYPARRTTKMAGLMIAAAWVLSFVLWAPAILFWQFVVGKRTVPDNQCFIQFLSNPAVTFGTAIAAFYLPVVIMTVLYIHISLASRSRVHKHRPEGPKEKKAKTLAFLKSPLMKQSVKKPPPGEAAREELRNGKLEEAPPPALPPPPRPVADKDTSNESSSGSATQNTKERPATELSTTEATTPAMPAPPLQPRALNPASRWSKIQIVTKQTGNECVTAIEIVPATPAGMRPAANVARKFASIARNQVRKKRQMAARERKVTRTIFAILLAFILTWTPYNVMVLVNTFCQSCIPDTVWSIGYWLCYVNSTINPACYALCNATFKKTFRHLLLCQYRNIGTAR
CHRM4 antagonist: CHRM4 antagonism in calcium assay. P08173. CHO-hM4 cells, ACh EC80, Fluo-8 calcium fluorescence. inhibition, % at 3 µM. 360,000 tested, 0.73% active. AID 624125;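 active means inhibition above its plate's cutoff, the mean inhibition of sample wells plus 3 SD, cut at about 27% in these data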;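 further: 0% = acetylcholine EC80 with DMSO and 100% = DMSO without agonist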
CHRM4 agonist: agonists of human muscarinic M4 receptor (CHRM4). CHO-K1 hM4/Gqi5, Fluo-8 calcium fluorescence; vehicle 0%, full acetylcholine response 100%. activation, % at 3 µM. 360,000 tested, 0.14% active. AID 624127;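 active means activation above the run mean over all test wells plus 3 SD, cut at about 32% in these data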;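 further: peak over basal fluorescence ratio per well then scaled between controls; 0% = DMSO wells and 100% = acetylcholine at EC100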
M5 antag: antagonists of human muscarinic M5 receptor (CHRM5); P08912; CHO-hM5 cells, Fluo-8 calcium fluorescence, ACh EC80; inhibition, % at 3 µM; 360,000 tested, 0.59% active; AID 624040;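 active means inhibition above a per-plate cutoff, the mean of that plate's test compounds plus 3 SD, cut at about 27% in these data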;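 further: 0% = acetylcholine EC80 with DMSO and 100% = DMSO without agonist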
The depositor's hits bear a star. The list is not random: actives were taken first. Their share in the collection is about 1.8%.

SMILES	M5 PAM	M5 ag	M4 PAM	CHRM4 antagonist	CHRM4 agonist	M5 antag
Cc1nnc(SCC(=O)NC2CCCC2)n1C(C)C	2.2	-3.4	6.5	-3.8	0.7	0.4
Cc1cc(SCCC(=O)O)nc2c(C)cccc12	33.1*	-10.6	3.0	-9.5	0.7	-2.9
O=C(NCc1ccccc1)C1=C[C@H](c2coc3ccccc3c2=O)C[C@H](OCCCCO)O1	-4.3	-0.3	-6.0	17.0	0.6	15.8
COc1ccc(C(=O)COC(=O)C(CCSC)NS(=O)(=O)c2ccc(Cl)cc2)cc1 (stereo not given)	-15.1	1.1	-23.5	27.4*	18.8	12.4
CN1C(=O)c2c(C(=O)Nc3ccc(Oc4ccncc4)cc3)[nH]c(-c3ccccc3)c2C1=O	-3.0	9.3	2.0	-7.0	1.4	3.3
COc1ccc(/C=C2\CCc3c2nc2ccccc2c3C(=O)O)cc1OC	-8.8	4.7	6.4	-18.2	3.8	-0.1
CC(C)Cn1c(N)c(C(=O)COC(=O)/C=C/c2cccs2)c(=O)n(C)c1=O	-13.6	8.0	-22.5	12.1	14.1	15.8
OC[C@@H]1CN(Cc2ccccc2)C[C@H](n2cnc3c(NCc4ccncc4)ncnc32)O1	0.2	0.0	20.3*	-5.3	4.7	2.5
CCN(C(=O)COC(=O)c1cc2ccccc2cc1OC)c1c(N)n(Cc2ccccc2)c(=O)[nH]c1=O	1.0	-1.1	22.2*	-12.8	0.9	11.2
COc1ccc(NC(=S)NC(NC(=O)c2cccc(Cl)c2)C(Cl)(Cl)Cl)c([N+](=O)[O-])c1 (stereo not given)	-19.1	11.8	-5.0	8.1	21.5	39.3*
COC(=O)C1CCN(c2cc(Cl)nc(N)n2)CC1	-3.9	0.9	-0.6	-9.8	0.2	5.5
C1=C(CCNc2ncnc3c2[nH]c2ccccc23)CCCC1	-14.5	8.2	-13.2	31.8*	14.2	31.9*
O=C(CCCCCn1c(=S)[nH]c2cc3c(cc2c1=O)OCO3)N1CCN(Cc2ccccc2)CC1	-2.5	-2.7	-5.6	2.2	5.0	5.3
CC1(C(=O)Nc2cccc(C(F)(F)F)c2)Cc2c(-c3ccc4c(c3)OCO4)ccnc2O1 (stereo not given)	-8.1	-0.3	-5.7	-6.3	0.5	2.1
c1ccc(CNc2nc(-c3ccccn3)nc3ccccc23)cc1	1.6	1.6	10.3	-7.1	9.1	-7.3
Cc1cccc(NC(=S)NCc2ccc(F)cc2)c1C	1.2	-10.3	-7.7	11.3	0.4	4.5
CC1Nc2ncnc(N3CCOCC3)c2N(Cc2ccc(Cl)cc2)C1=O (stereo not given)	2.6	5.5	14.2	5.3	2.9	-2.7
CSCCC(c1nc2ccccc2[nH]1)n1c(=O)c(-c2ccco2)nc2ccccc21 (stereo not given)	6.8	-1.5	8.5	8.5	-1.0	-3.5
CC(C)N(CC#CC(O)(c1ccccc1)c1ccccc1)CCO	-19.4	-9.7	-18.5	42.3*	1.2	41.7*
COc1ccc(C(C)(NC(C)=O)c2nc(-c3cnc4ccccc4c3)cs2)cc1 (stereo not given)	-0.6	0.0	-2.1	4.7	3.2	-4.1
CC1(C(=O)NS(=O)(=O)c2ccccc2Cl)CCN1C(=O)COc1ccc(Cl)cc1 (stereo not given)	2.2	1.0	4.5	0.1	0.4	-2.2
COc1ccc2c(c1)OC[C@H]1[C@H]2N2C(=O)c3cc(OC)ccc3NC(=O)[C@@]2(C)[C@H]1c1ccccc1	-9.9	-0.3	-6.0	26.5*	-0.2	4.3
COC(=O)c1ccc(CN2CCC(Oc3ccc(C(=O)N4CCCCC4)cc3)CC2)cc1	-16.1	-7.3	-15.9	62.5*	3.4	22.1
C=CC1=CCN(S(=O)(=O)C(C)(C)C)[C@H]1CCO	-3.7	1.3	6.1	-12.7	1.0	1.1
CCN(CC)c1ccc2cc(-c3nc4ccccc4[nH]3)c(=O)oc2c1	-29.0	119.0*	-19.1	25.3	552.2*	36.4*
SMILES	M5 PAM	M5 ag	M4 PAM	CHRM4 antagonist	CHRM4 agonist	M5 antag
CCC(C)Nc1nc(-c2ccccn2)nc2ccccc12 (stereo not given)	6.4	-3.8	22.0*	-17.5	8.9	-15.8
O=C(c1ccc(F)cc1)N1CCCN(c2nc(-c3ccccc3)ns2)CC1	19.6*	6.3	-3.8	-11.1	2.3	-12.9
COc1ccc(N2CCN(C(=O)CCS(=O)(=O)c3ccc(C)cc3)CC2)cc1	1.3	-0.8	-8.4	7.6	2.2	-5.8
CCCNNC(=O)C(O)(c1ccccc1)c1ccccc1	-4.2	0.5	3.3	-3.2	0.1	-3.6
Cc1cc(C(=O)N2CCC(C)CC2)on1	18.4*	1.4	23.9	9.2	0.8	6.3
Cc1nc2ccn(Cc3ccccc3)c(=O)c2cc1C(=O)N1CCN(c2ccccc2)CC1	1.6	-4.1	13.9*	-5.5	0.9	6.3
CCOC(=O)c1c(C)[nH]c(C(=O)CN2C(=O)C(=O)N(CC(C)C)C2=O)c1C	-10.5	-0.2	-0.8	-6.4	6.5	-22.4
Cn1nc(C(=O)Nc2cccc(C(F)(F)F)c2)c2ccccc2c1=O	-1.4	-4.9	31.2*	13.0	-3.5	-5.7
CCOC(=O)N1CCN(C(=O)CSc2ccc3nnc(CCNC(=O)c4ccc(OC)cc4)n3n2)CC1	2.0	0.7	-9.3	-1.2	-0.1	-1.5
CC(C)Sc1nnc(SCC(=O)NCCCN2CCCC2=O)s1	3.5	1.2	4.7	5.1	1.4	8.7
CNC(C)C(=O)NC(C(=O)N1CCCC1C(=O)Nc1ccc2[nH]ccc2c1)C(C)C (stereo not given)	4.8	-1.4	5.2	-10.7	0.5	-4.5
O=C(NC1CC2CCCC(C1)N2C(=O)Nc1ccccc1)C1CC1 (stereo not given)	1.4	-3.0	2.8	-5.5	0.6	8.0
COCn1ccnc1C(=O)c1ccco1	-2.1	1.1	0.6	-2.4	0.6	4.1
CCOc1ccc(CCN2C(=S)N([C@@H](CC(C)C)CN3CCCC3CN3C(=S)NC[C@@H]3CC(C)C)C[C@@H]2CC(C)C)cc1 (stereo not given in full)	-1.0	4.5	-1.5	-12.3	-0.1	-3.8
COc1ccc(NC(=O)C2(C)CCN2C(=O)Cc2ccc(Cl)cc2Cl)cc1OC (stereo not given)	-9.6	3.3	-0.2	-13.0	10.5	6.8
CCCCCC(=O)Nc1cc(S(=O)(=O)N2CCOCC2)ccc1N1CCCC1	30.1*	1.6	-3.5	6.8	0.3	25.3
O=C(O)c1ccc(N/N=C/c2cccc(C(F)(F)F)c2)cc1	-5.2	-1.6	-4.4	6.0	0.2	28.6*
COc1ccc(NC2=C(Cl)C(=O)N(c3ccccc3)C2=O)c(OC)c1	-1.2	1.5	-6.4	-3.5	2.4	-2.6
CCOC(=O)C(=O)Nc1ccc(OC)c(Cl)c1	0.5	-3.0	23.1*	-3.3	2.4	5.2
